Laboratory results published in ChEMBL document CHEMBL3745642, “Structure-Activity Relationships of Novel Tryptamine-Based Inhibitors of Bacterial Transglycosylase” (J Med Chem, 2015).
The source made the active and inactive calls. No cut-off for these calls is given here.

How the values were obtained:
[1] = tested on: Enterococcus faecium; assay: Antibacterial activity against Enterococcus faecium ATCC 19434 assessed as no visual turbidity by broth microdilution method; type: functional
Procedure, shortened: (§1)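 Broth microdilution in Mueller-Hinton broth following the EUCAST/CLSI procedure. Compounds were made as 10 mg/mL DMSO stocks, diluted 20-fold in broth just before use. Inoculum: colonies suspended to 0.5 McFarland (~1×10^8 CFU/mL) in 0.085% NaCl, then diluted 100-fold in broth. MIC is the lowest dilution with no visible turbidity.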

[2] = tested on: Staphylococcus aureus; assay: Antibacterial activity against methicillin-resistant Staphylococcus aureus ATCC 43300 assessed as no visual turbidity by broth microdilution method; type: functional
Procedure, shortened: (§2)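 Mueller-Hinton broth microdilution per EUCAST/CLSI, 200 µL final volume. Compounds taken from 10 mg/mL DMSO stocks and diluted 20-fold in broth just before use. Inoculum was colonies from overnight plates, adjusted to 0.5 McFarland (about 1.10^8 CFU/mL) in 0.085% NaCl, then diluted 100-fold in broth. MIC was the lowest dilution with no visible turbidity.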

[3] = Binding affinity to lipid2 in carboxyfluorescein loaded DOPC large unilamellar vesicle assessed as inhibition of nisin-induced carboxyfluorescein leakage at 3 uM preincubated for 2 mins followed by nisin addition measured after 50 secs
Procedure, shortened: (§3)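 DOPC LUVs (200-nm extrusion) containing 0.1 mol% lipid II and loaded with 50 mM CF, used at 20 µM lipid in 10 mM Tris, 150 mM NaCl, pH 7.5. Compound (from 1 mM DMSO stock) preincubated 2 min, then 20 nM nisin added. Leakage read at ex 492/em 516 nm and normalized to Triton X-100 total release. Residual nisin activity at 50 s is expressed relative to a no-compound control; run in triplicate.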

[4] = tested on: Escherichia coli; assay: Inhibition of transglycosylase activity of Escherichia coli PBP1b assessed as remaining activity at 500 uM incubated for 30 mins by continous fluorescence assay
Procedure, shortened: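 Continuous fluorescence TG assay at 30 °C with purified E. coli PBP1b (100 nM) and dansyl-lipid II (10 µM) plus 1 U muramidase (Cellosyl). Fluorescence (ex 355/em 536 nm) read for 30 min. Relative activity measured with compound at 500 µM.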

[5] = tested on: Escherichia coli; assay: Antibacterial activity against Escherichia coli ATCC 8739 assessed as no visual turbidity by broth microdilution method; type: functional; procedure, shortened: as §1
[6] = tested on: Staphylococcus aureus; assay: Antibacterial activity against Staphylococcus aureus ATCC 25923 assessed as no visual turbidity by broth microdilution method; type: functional; procedure, shortened: as §2
[7] = Binding affinity to lipid2 in carboxyfluorescein loaded DOPC large unilamellar vesicle assessed as inhibition of nisin-induced carboxyfluorescein leakage at 1.5 uM preincubated for 2 mins followed by nisin addition measured after 50 secs; procedure, shortened: as §3
[8] = Inhibition of transglycosylase activity of Escherichia coli PBP1b incubated for 30 mins by continous fluorescence assay
[9] = tested on: HEK293; assay: Cytotoxicity against HEK293 cells assessed as reduction in cell viability at 8 ug/ml after 24 hrs by MTS assay; type: cell-based; conditions: human, hek293, 24 h
Procedure, shortened: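 HEK293 cells grown in DMEM with 10% FBS, 2 mM glutamine and penicillin/streptomycin at 37 °C, 5% CO2. Cells seeded at 2×10^4 per well and allowed to adhere 24 h. Compound added at 8 µg/mL final from an 8 mg/mL DMSO stock, with vehicle controls, in triplicate for 24 h. Metabolic activity read by MTS (CellTiter 96 AQueous One).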

[10] = target: T1, Penicillin-binding protein 2 (Staphylococcus aureus, UniProt Q53729); assay: Inhibition of Staphylococcus aureus PBP2 transglycosylase activity after 30 mins by continous fluorescence assay
T1 sequence (Q53729 whole entry): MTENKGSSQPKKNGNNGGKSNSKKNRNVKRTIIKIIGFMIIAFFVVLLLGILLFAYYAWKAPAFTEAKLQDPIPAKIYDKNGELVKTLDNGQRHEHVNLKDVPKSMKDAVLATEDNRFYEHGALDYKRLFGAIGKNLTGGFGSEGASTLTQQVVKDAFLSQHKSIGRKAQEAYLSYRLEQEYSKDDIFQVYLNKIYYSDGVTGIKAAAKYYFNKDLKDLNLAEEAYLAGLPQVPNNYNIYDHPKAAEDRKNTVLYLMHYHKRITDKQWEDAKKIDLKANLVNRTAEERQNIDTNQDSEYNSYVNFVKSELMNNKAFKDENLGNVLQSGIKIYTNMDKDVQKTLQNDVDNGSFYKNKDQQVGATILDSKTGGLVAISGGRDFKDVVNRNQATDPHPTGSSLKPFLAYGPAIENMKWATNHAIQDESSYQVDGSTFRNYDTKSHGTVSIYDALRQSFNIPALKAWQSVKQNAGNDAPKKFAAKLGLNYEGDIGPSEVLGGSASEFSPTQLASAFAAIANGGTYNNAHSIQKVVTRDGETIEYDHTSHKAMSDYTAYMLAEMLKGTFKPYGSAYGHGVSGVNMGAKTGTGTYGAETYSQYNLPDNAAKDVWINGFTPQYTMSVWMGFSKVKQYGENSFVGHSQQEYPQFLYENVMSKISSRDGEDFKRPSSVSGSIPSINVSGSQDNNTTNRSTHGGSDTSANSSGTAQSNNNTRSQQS

[11] = Inhibition of Thermotoga maritima PBP1A transglycosylase activity after 30 mins by continous fluorescence assay
[12] = Inhibition of Staphylococcus aureus mtgA after 30 mins by continous fluorescence assay
[13] = Inhibition of Enterococcus hirae PBP2 transglycosylase activity after 30 mins by continous fluorescence assay

Row | Structure (SMILES) | MIC [1] | MIC [2] | Activity [4] | MIC [5] | MIC ([6]; read-out: MIC) | IC50 [8] | other results
1 | COc1ccc2c(c1)c(CCNC(=N)N)c(C)n2Cc1ccc(Cl)c(Cl)c1.Cl | 9.1 µM | 9.1 µM | 4% | 72 µM | 9.1 µM | 39 µM | inhibition [3]: > 90%; Activity [7]: Active; Activity [9]: Non-toxic
2 | COc1ccc(Cn2cc(CCNC(=N)N)c3ccccc32)cc1 |  |  | 67% |  |  |  | 
3 | COc1ccc(Cn2cc(CCN)c3ccccc32)cc1 |  |  | 80% |  |  |  | 
4 | COc1ccc2c(c1)c(CCN)c(C)n2Cc1ccc(Cl)c(Cl)c1.Cl | 20 µM | 40 µM | 5% | 20 µM | 20 µM | 104 µM | Activity [9]: Toxic
5 | COc1ccc2c(c1)c(CCN)cn2Cc1ccc(Cl)c(Cl)c1.Cl | 83 µM | 83 µM | 24% | 166 µM | 83 µM | 193 µM | Activity [9]: Toxic
6 | COc1ccc2c(c1)c(CCN)c(C)n2Cc1ccc(C#N)cc1 |  |  | 118% |  |  |  | 
7 | N#Cc1cccc(Cn2cc(CCN)c3ccccc32)c1 |  |  | 94% |  |  |  | 
8 | Cl.N=C(N)NCCc1cn(Cc2ccc(F)c(F)c2)c2ccccc12 | 88 µM | 88 µM | 10% | 44 µM | 44 µM | 97 µM | Activity [9]: Non-toxic
9 | NCCc1cn(Cc2ccc(F)c(F)c2)c2ccccc12 | 198 µM | 397 µM | 62% | 198 µM | 198 µM | > 250 µM | 
10 | COc1cccc(Cn2cc(CCN)c3ccccc32)c1 |  |  | 86% |  |  |  | 
11 | CSc1ccc2c(c1)c(CCN)c(C)n2Cc1ccc(Cl)c(Cl)c1 [listing 1 of 3 here] | 76 µM | 9.6 µM |  | 616 µM |  | 29 µM | IC50 [10]: 20.7 µM; MIC [6]: 16 mg/L; IC50 [11]: 56 µM; IC50 [12]: 27 µM; IC50 [13]: 33 µM; Activity [9]: Toxic
12 | NCCc1cn(Cc2ccc(F)cc2)c2ccccc12 |  |  | 97% |  |  |  | 
13 | COc1ccccc1Cn1cc(CCNC(=N)N)c2ccccc21 | 44 µM | 89 µM | 29% | > 356 µM | 89 µM | > 250 µM | 
14 | N=C(N)NCCc1cn(Cc2ccc(F)cc2)c2ccccc12 | 184 µM | 369 µM | 42% | 184 µM | 92 µM | > 250 µM | 
15 | COc1ccccc1Cn1cc(CCN)c2ccccc21 |  |  | 96% |  |  |  | 
16 | N=C(N)NCCc1cn(Cc2cccc(Cl)c2)c2ccccc12 | 73 µM | 145 µM | 15% | 145 µM | 145 µM | 166 µM | 

Row | Structure (SMILES) | MIC [1] | MIC [2] | Activity [4] | MIC [5] | MIC ([6]; read-out: MIC) | IC50 [8] | other results
17 | CSc1ccc2c(c1)c(CCN)c(C)n2Cc1ccccc1 | 92 µM | 184 µM | 31% | 369 µM | 92 µM | > 250 µM | 
18 | Cl.N=C(N)NCCc1cn(Cc2ccc(Cl)c(Cl)c2)c2ccccc12 | 10 µM | 20 µM | 1% | 40 µM | 20 µM | 51 µM | Activity [9]: Non-toxic
19 | COc1ccc2c(c1)c(CCN)c(C)n2Cc1ccc(F)c(F)c1 | 174 µM | 174 µM | 28% | 174 µM | 174 µM | > 250 µM | 
20 | N#Cc1cccc(Cn2cc(CCNC(=N)N)c3ccccc32)c1 |  |  | 79% |  |  |  | 
21 | CSc1ccc2c(c1)c(CCN)c(C)n2Cc1ccc(Cl)c(Cl)c1 [listing 2 of 3 here] |  |  | 1% |  |  |  | 
22 | CSc1ccc2c(c1)c(CCN)c(C)n2Cc1ccc(Cl)c(Cl)c1 [listing 3 of 3 here] |  |  |  |  |  | 21 µM | 
23 | COc1ccc2c(c1)c(CCN)cn2Cc1ccc(C#N)cc1 |  |  | 105% |  |  |  | 
24 | COc1cccc(Cn2cc(CCNC(=N)N)c3ccccc32)c1 | 293 µM | 146 µM | 55% | 73 µM | 73 µM | > 250 µM | 
25 | NCCc1cn(Cc2cccc(Cl)c2)c2ccccc12 | 100 µM | 100 µM | 54% | 100 µM | 100 µM | > 250 µM | 
26 | COc1ccc2c(c1)c(CCNC(=N)N)cn2Cc1ccc(F)c(F)c1 | 324 µM | 162 µM | 28% | 81 µM | 81 µM | > 250 µM | 
27 | NCCc1cn(Cc2ccccc2)c2ccccc12 |  |  | 93% |  |  |  | 
28 | COc1ccc2c(c1)c(CCN)c(C)n2Cc1ccccc1 |  |  | 75% |  |  |  | 
29 | N=C(N)NCCc1cn(Cc2ccccc2)c2ccccc12 |  |  | 73% |  |  |  | 
30 | COc1ccc2c(c1)c(CCNC(=N)N)cn2Cc1ccc(Cl)c(Cl)c1.Cl | 19 µM | 19 µM | 9% | 37 µM | 19 µM | 50 µM | Activity [7]: Active; Activity [9]: Non-toxic
31 | Cl.NCCc1cn(Cc2ccc(Cl)c(Cl)c2)c2ccccc12 | 11 µM | 45 µM | 15% | 45 µM | 45 µM | 103 µM | Activity [9]: Toxic
32 | COc1ccc2c(c1)c(CCN)cn2Cc1ccc(F)c(F)c1 |  |  | 88% |  |  |  | 
